# ChEMBL document CHEMBL3272042, “Novel heterocyclic nitrofurfural hydrazones. In vivo antirypanosomal activity” (J Med Chem, 1976)
# Activity calls are given as the source filed them. The calls are words filed in the database; no cut-off is given here.
# Tests used:
# Trypanosoma cruzi [1] = experiment: Antitrypanosomal activity against bloodstream forms of Trypanosoma cruzi infected in C3H/He mouse assessed as increase in mean survival time at 100 mg/kg, po bid administered through gavage starting 3 days post challenge for 5 successive days relative to control; type: functional; conditions: for survival at 100 mg/kg: Trypanosoma cruzi, po, 72 h
# How it was run: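 Male C3H/He mice infected ip with 2×10^3 bloodstream T. cruzi (Brazilian strain). Compound micronized to 0.5-2.0 μ and suspended in 0.9% NaCl, 1.0% Na carboxymethylcellulose, 0.5% Tween 80, 0.05% antifoam B; given at 100 mg/kg (0.01 ml/2 g) by gavage twice daily for 5 days from day 3 post-infection; groups of 7. Value is percent IMST over untreated controls; Student's t test.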
# Trypanosoma cruzi [2] = experiment: Antitrypanosomal activity against bloodstream forms of Trypanosoma cruzi by in vitro assay; type: functional; conditions: for MIC: Trypanosoma cruzi
# How it was run: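 Serial dilution in liquid culture in Warren's medium. Read-outs are the minimum inhibitory concentration (MIC) and the minimum lethal concentration (MLC), both in μg/ml.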
# Mus musculus [3] = experiment: Toxicity in C3H/He mouse infected with bloodstream forms of Trypanosoma cruzi assessed as weight loss at 100 mg/kg, po bid administered through gavage starting 3 days post challenge for 5 successive days; type: organism-based; design: dose 100 mg/kg, route oral; conditions: in vivo, 72 h
# How it was run: (§1)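 Male C3H/He mice were infected ip with 2×10^3 bloodstream forms of a Brazilian T. cruzi strain. Compounds were micronized to 0.5-2.0 μ and suspended in 0.9% NaCl, 1.0% Na-CMC, 0.5% Tween 80 and 0.05% antifoam B, dosed at 0.01 ml/2 g body weight. Groups of seven got 100 mg/kg by gavage twice daily for 5 days, starting day 3 postinfection, with untreated controls.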
# Trypanosoma cruzi [4] = experiment: Antitrypanosomal activity against bloodstream forms of Trypanosoma cruzi infected in C3H/He mouse assessed as parasitologic cures at 100 mg/kg, po bid administered through gavage starting 3 days post challenge for 5 successive days relative to control; type: functional, organism-based; design: dose 100 mg/kg; how it was run: as §1
# Trypanosoma cruzi [5] = experiment: Antitrypanosomal activity against bloodstream forms of Trypanosoma cruzi infected in C3H/He mouse assessed as parasitologic cures at 200 mg/kg, po administered 4 times a day through gavage starting 3 days post challenge for 5 successive days relative to control; type: functional, organism-based; design: dose 200 mg/kg
# How it was run: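 Male C3H/He mice were infected ip with 2×10^3 bloodstream T. cruzi forms (Brazilian strain). Compound was given orally at 200 mg/kg four times daily for 5 days, then followed for parasitemia, survival and body weight.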
# Mus musculus [6] = experiment: Toxicity in C3H/He mouse infected with bloodstream forms of Trypanosoma cruzi assessed as weight loss at 200 mg/kg, po qid administered 4 times a day through gavage starting 3 days post challenge for 5 successive days; conditions: in vivo, 72 h
# Trypanosoma cruzi [7] = experiment: Antitrypanosomal activity against bloodstream forms of Trypanosoma cruzi infected in C3H/He mouse assessed as increase in mean survival time at 100 mg/kg, ip bid starting 3 days post challenge for 5 successive days relative to control; type: functional; conditions: 72 h, route intraperitoneal
# How it was run: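 Infection: ip inoculation of 2×10^3 bloodstream forms of a Brazilian T. cruzi strain into male C3H/He mice. Compound given by intraperitoneal route, 100 mg/kg twice daily. Value is percent increase in mean survival time beyond untreated controls, taken from mortality records; significance by Student's t test.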
compound,measurement,setting,value
Cc1cc(N/N=C/c2ccc([N+](=O)[O-])o2)n2ncnc2n1,survival at 100 mg/kg,Trypanosoma cruzi [1],4.3%
same,MLC,Trypanosoma cruzi [2],>100 µg/mL
same,MIC,Trypanosoma cruzi [2],> 100 µg/mL
Cc1nc(N/N=C/c2ccc([N+](=O)[O-])o2)n2nc(-c3ccccc3)cc2n1,survival at 100 mg/kg,Trypanosoma cruzi [1],24.9%
same,MLC,Trypanosoma cruzi [2],3.2 µg/mL
same,MIC,Trypanosoma cruzi [2],1 µg/mL
O=[N+]([O-])c1ccc(/C=N/Nc2cc(Cl)nc3nccn23)o1,survival at 100 mg/kg,Trypanosoma cruzi [1],4.4%
same,MLC,Trypanosoma cruzi [2],100 µg/mL
same,MIC,Trypanosoma cruzi [2],10 µg/mL
O=[N+]([O-])c1ccc(/C=N/Nc2cc(Cl)nc3ccnn23)o1,survival at 100 mg/kg,Trypanosoma cruzi [1],36.3%
same,MLC,Trypanosoma cruzi [2],1 µg/mL
same,MIC,Trypanosoma cruzi [2],< 1 µg/mL
same,Activity,Mus musculus [3],Non-toxic
Cc1cc(N/N=C/c2ccc([N+](=O)[O-])o2)n2ncc(-c3ccccc3)c2n1,MLC,Trypanosoma cruzi [2],1 µg/mL
same,MIC,Trypanosoma cruzi [2],< 1 µg/mL
same,Activity,Mus musculus [3],Non-toxic
Cc1cc(N/N=C/c2ccc([N+](=O)[O-])o2)n2nccc2n1,survival at 100 mg/kg,Trypanosoma cruzi [1],63.4%
same,MLC,Trypanosoma cruzi [2],10 µg/mL
same,MIC,Trypanosoma cruzi [2],10 µg/mL
same,Activity,Trypanosoma cruzi [4],inactive
same,Activity,Trypanosoma cruzi [5],inactive
same,Activity,Mus musculus [3],Non-toxic
same,Activity,Mus musculus [6],Toxic
O=[N+]([O-])c1ccc(/C=N/Nc2cc(Cl)nc3c(Cl)cnn23)o1,survival at 100 mg/kg,Trypanosoma cruzi [1],14.6%
same,MLC,Trypanosoma cruzi [2],10 µg/mL
same,MIC,Trypanosoma cruzi [2],10 µg/mL
same,Activity,Mus musculus [3],Non-toxic
Cc1cc(N/N=C/c2ccc([N+](=O)[O-])o2)n2ncc(Br)c2n1,survival at 100 mg/kg,Trypanosoma cruzi [1],21.9%
same,MLC,Trypanosoma cruzi [2],>100 µg/mL
same,MIC,Trypanosoma cruzi [2],100 µg/mL
same,Activity,Mus musculus [3],Non-toxic
Cc1cc(N/N=C/c2ccc([N+](=O)[O-])o2)n2ncc(S(=O)(=O)[O-])c2n1.[Na+],Survival,Trypanosoma cruzi [1],8.5%
same,MLC,Trypanosoma cruzi [2],>100 µg/mL
same,MIC,Trypanosoma cruzi [2],> 100 µg/mL
same,Activity,Mus musculus [3],Non-toxic
Cc1cc(N/N=C/c2ccc([N+](=O)[O-])o2)n2ncc(S(=O)(=O)O)c2n1,survival at 100 mg/kg,Trypanosoma cruzi [1],9%
same,MLC,Trypanosoma cruzi [2],100 µg/mL
same,MIC,Trypanosoma cruzi [2],> 10 µg/mL
same,Activity,Mus musculus [3],Non-toxic
Cc1cc(N/N=C/c2ccc([N+](=O)[O-])o2)n2ccnc2n1,MLC,Trypanosoma cruzi [2],>100 µg/mL
same,MIC,Trypanosoma cruzi [2],> 100 µg/mL
CCOC(=O)c1cnn2c(N/N=C/c3ccc([N+](=O)[O-])o3)cc(C)nc12,survival at 100 mg/kg,Trypanosoma cruzi [1],1.3%
same,MLC,Trypanosoma cruzi [2],10 µg/mL
same,MIC,Trypanosoma cruzi [2],10 µg/mL
same,Activity,Mus musculus [3],Non-toxic
O=[N+]([O-])c1ccc(/C=N/Nc2ccnc3ccnn23)o1,survival at 100 mg/kg,Trypanosoma cruzi [1],< 1%
same,MLC,Trypanosoma cruzi [2],10 µg/mL
same,MIC,Trypanosoma cruzi [2],10 µg/mL
same,Activity,Mus musculus [3],Non-toxic
Cc1cc(N/N=C/c2ccc([N+](=O)[O-])o2)n2ncc(-c3ccc(Cl)cc3)c2n1,survival at 100 mg/kg,Trypanosoma cruzi [7],20.5%
same,MLC,Trypanosoma cruzi [2],3.2 µg/mL
same,MIC,Trypanosoma cruzi [2],1 µg/mL
same,Activity,Mus musculus [3],Non-toxic
